By IC50 is commonly meant the concentration that gives 50% inhibition. What is called EC50 is the concentration at which the effect is half-maximal.

Active and inactive are the calls of the source. No cut-off for these calls is given here.

5 compounds from ChEMBL document CHEMBL3856278, “Antitumor Activity of Lankacidin Group Antibiotics Is Due to Microtubule Stabilization via a Paclitaxel-like Mechanism” (J Med Chem, 2016) can be followed below.

The nature of assay [1]: Cytotoxicity against human HeLa cells assessed as decrease in cell viability after 48 hrs by CellTiter-Blue assay. In kind it is functional, cell-based. The procedure, abridged:
(§1)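 HeLa cells in DMEM with 10% FBS; T47D cells in RPMI1640 with 10% FBS, insulin and pyruvate. Cells seeded at 2000 per well 24 h before treatment. Triplicate wells given increasing drug concentrations in DMSO for 48, 72 or 96 h. Viability read by CellTiter-Blue fluorescence (560ex/590em) after 2–4 h with reagent. Run twice; mean and SEM reported.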
Background: Resazurin is reduced to fluorescent resorufin, in cell work by metabolically active cells.

Assay [2] is described as follows: Cytotoxicity against human HeLa cells assessed as decrease in cell viability after 72 hrs by CellTiter-Blue assay. In kind it is functional, cell-based. The essentials:
as §1

Assay [3] is described as follows: Cytotoxicity against human HeLa cells assessed as decrease in cell viability after 96 hrs by CellTiter-Blue assay. In kind it is functional, cell-based. The essentials: as §1
Assay [4] in a line: Cytotoxicity against human T47D cells assessed as decrease in cell viability after 48 hrs by CellTiter-Blue assay. In kind it is functional, cell-based. The essentials: as §1
A short description of assay [5]: Cytotoxicity against human T47D cells assessed as decrease in cell viability after 96 hrs by CellTiter-Blue assay. In kind it is functional, cell-based. The essentials: as §1
Assay [6] relates to T47D. The assay can be described thus: Stabilization of interphase microtubule network in human T47D cells at 1 mM after 2 hrs by DAPI staining-based immunofluorescence assay. The class given is cell-based. The procedure, abridged:
(§2)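 T47D cells seeded on coverslips and synchronized. Treated 2 h with drug (colchicine 0.5 μM, paclitaxel 100 nM, lankacidin C 1 mM) against a 1% DMSO control. Stained with anti-tubulin antibody and Alexa Fluor 488 secondary, DNA counterstained with DAPI. Imaged by epifluorescence microscopy with a 63× objective.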

Assay [7] relates to T47D. The assay can be described thus: Stabilization of interphase microtubule network in human T47D cells assessed as disruption of mitotic spindles at 1 mM after 2 hrs by DAPI staining-based immunofluorescence assay. The class given is cell-based. The essentials: as §2
The species named for assay [8] is Sus scrofa. Kind of assay: Induction of porcine tubulin polymerization assessed as maximum growth rate at 10 uM measured every 94 secs (reference value: 13 milliOD/min). The procedure, abridged:
(§3)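 Assembly followed at 37 °C by OD340 every 94 s for 61 cycles. Averaged curves from three runs were analysed for nucleation, Vmax and final polymer mass.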

For assay [9], the species on record is Sus scrofa. The assay can be described thus: Induction of porcine tubulin polymerization assessed as increase in final polymer mass at 10 uM measured every 94 secs. The essentials:
as §3

Assay [10] is filed under the species Sus scrofa. The assay can be described thus: Induction of porcine tubulin polymerization assessed as decrease in duration of nucleation phase at 10 uM measured every 94 secs. The essentials: as §3
The species entered for assay [11] is Sus scrofa. Kind of assay: Induction of porcine tubulin polymerization assessed as bypass of nucleation phase at 100 uM measured every 94 secs. The procedure, abridged:
as §3

The species entered for assay [12] is Sus scrofa. The assay can be described thus: Induction of porcine tubulin polymerization assessed as maximum growth rate at 100 uM measured every 94 secs (reference value: 13 milliOD/min). The procedure, abridged: as §3
The species named for assay [13] is Sus scrofa. Kind of assay: Induction of porcine tubulin polymerization assessed as doubling of final polymer mass at 100 uM measured every 94 secs. The essentials: as §3
The species entered for assay [14] is Sus scrofa. The assay can be described thus: Stabilization of rhodamine labeled porcine microtubule assessed as appearance of long strands microtubules at 10 uM after 5 mins by upright fluorescence microscopic analysis. The procedure, abridged: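 Rhodamine-labeled tubulin mixed 1:4 with unlabeled tubulin to 5 mg/mL in G-PEM (12% glycerol, pH 7.0). Polymerized 20 min at 37 °C, then drug added to 10 μM and incubated 5 min more at 37 °C. Diluted to 1.3 mg/mL and imaged immediately by fluorescence microscopy with a 40× oil objective.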

Assay [15] can be described thus: Inhibition of flutax-2 binding to porcine microtubule assessed as flutax-2 EC50 at 128 uM after 1 hr by fluorescence assay (reference value: 248 +/- 50 nM). Also noted: species or system Sus scrofa.
The nature of assay [16]: Binding affinity to paclitaxel binding site of porcine microtubule after 1 hr by Michaelis-Menten plot analysis. Also noted: species or system Sus scrofa. The following applies: read-out: Kd(app).
Assay [17] can be described thus: (§4) Binding affinity to free porcine brain tubulin dimers after 30 mins by fluorescence quenching assay. Also noted: species or system Sus scrofa. The procedure, abridged:
(§5)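 Free tubulin dimers (porcine brain tubulin, or recombinant human αI-βI) at 2 μM final in 10 mM sodium phosphate, 10 mM MgCl2, 1 mM GTP, 0.5% DMSO, 250 mM sucrose, pH 7.0. Held on ice 10 min, then ligand added at 5–100 μM final. Incubated 30 min at 25 °C, then rotated 1 h at room temperature. Tryptophan emission read at 310–400 nm with 295 nm excitation. Kd derived by Stern–Volmer fit.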

The species named for assay [18] is Sus scrofa. The assay is described as §4. The essentials: as §5
The target in assay [19] is Tubulin alpha-1A /beta chains (Homo sapiens) (UniProt Q71U36+P07437). Kind of assay: (§6) Binding affinity to human recombinant tubulin alpha 1A/tubulin beta chain after 30 mins by fluorescence quenching assay. The class given is protein-complex assay. The procedure, abridged:
as §5

The target in assay [20] is Tubulin alpha-1A /beta chains (Homo sapiens, UniProt P07437+Q71U36). The description is as §6. In kind it is protein-complex assay. The essentials:
as §5

Assay [21] concerns T47D. Kind of assay: Destabilization of microtubule network in human T47D cells at 0.5 uM after 2 hrs by DAPI staining-based immunofluorescence assay. In kind it is cell-based. The procedure, abridged:
as §2

The species entered for assay [22] is Sus scrofa. Kind of assay: Destabilization of rhodamine labeled porcine microtubule assessed as appearance of short strands microtubules at 10 uM after 5 mins by upright fluorescence microscopic analysis.
The test system of assay [23] is T47D. Kind of assay: Stabilization of microtubule network in human T47D cells at 100 nM after 2 hrs by DAPI staining-based immunofluorescence assay. In kind it is cell-based. The essentials:
(§7)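 T47D cells in RPMI1640 with 2 mM L-glutamine, 10% FBS, 0.01 mg/mL insulin and 1 mM pyruvate were seeded on coverslips, synchronized, then given drug 2 h (1% DMSO solvent control). Anti-tubulin antibody with Alexa Fluor 488 secondary and 0.1 μg/mL DAPI for DNA; epifluorescence at 63×, interphase networks and mitotic spindles scored.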

In assay [24] the test system is T47D. The assay can be described thus: Stabilization of interphase microtubule network in human T47D cells assessed as disruption of mitotic spindles at 100 nM after 2 hrs by DAPI staining-based immunofluorescence assay. The class given is cell-based. The procedure, abridged: as §7
The species entered for assay [25] is Sus scrofa. The assay can be described thus: Induction of porcine tubulin polymerization assessed as bypass of nucleation phase at 10 uM measured every 94 secs. The procedure, abridged:
(§8)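 Plate prewarmed to 37 °C; OD340 read at 37 °C every 94 s for 61 cycles with orbital shaking. Runs in triplicate, duplicate for mebendazole; the averaged curve gave phase lengths, Vmax and final polymer mass.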

For assay [26], the species on record is Sus scrofa. Kind of assay: Inhibition of porcine tubulin polymerization assessed as increase in duration of nucleation phase at 10 uM measured every 94 secs. The procedure, abridged: as §8
The species entered for assay [27] is Sus scrofa. The assay can be described thus: Inhibition of porcine tubulin polymerization assessed as maximum growth rate at 10 uM measured every 94 secs (reference value: 13 milliOD/min). The essentials:
as §8

The species entered for assay [28] is Sus scrofa. The assay can be described thus: Inhibition of porcine tubulin polymerization assessed as decrease in final polymer mass at 10 uM measured every 94 secs. The essentials: as §8

Sequence of Tubulin alpha-1A /beta chains (P07437 whole entry, looked up): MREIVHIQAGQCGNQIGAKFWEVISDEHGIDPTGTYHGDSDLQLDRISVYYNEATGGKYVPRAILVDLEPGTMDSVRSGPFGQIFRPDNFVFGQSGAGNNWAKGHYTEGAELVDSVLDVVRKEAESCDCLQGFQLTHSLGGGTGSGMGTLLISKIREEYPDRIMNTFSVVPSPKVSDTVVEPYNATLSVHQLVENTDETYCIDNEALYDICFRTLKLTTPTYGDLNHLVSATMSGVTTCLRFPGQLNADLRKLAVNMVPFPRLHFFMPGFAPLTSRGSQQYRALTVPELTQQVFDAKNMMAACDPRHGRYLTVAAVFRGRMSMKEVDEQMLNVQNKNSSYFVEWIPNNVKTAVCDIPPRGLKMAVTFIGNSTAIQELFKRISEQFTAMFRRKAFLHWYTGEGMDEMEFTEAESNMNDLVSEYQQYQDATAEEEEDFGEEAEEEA
Sequence of Tubulin alpha-1A /beta chains (Q71U36 whole entry, looked up): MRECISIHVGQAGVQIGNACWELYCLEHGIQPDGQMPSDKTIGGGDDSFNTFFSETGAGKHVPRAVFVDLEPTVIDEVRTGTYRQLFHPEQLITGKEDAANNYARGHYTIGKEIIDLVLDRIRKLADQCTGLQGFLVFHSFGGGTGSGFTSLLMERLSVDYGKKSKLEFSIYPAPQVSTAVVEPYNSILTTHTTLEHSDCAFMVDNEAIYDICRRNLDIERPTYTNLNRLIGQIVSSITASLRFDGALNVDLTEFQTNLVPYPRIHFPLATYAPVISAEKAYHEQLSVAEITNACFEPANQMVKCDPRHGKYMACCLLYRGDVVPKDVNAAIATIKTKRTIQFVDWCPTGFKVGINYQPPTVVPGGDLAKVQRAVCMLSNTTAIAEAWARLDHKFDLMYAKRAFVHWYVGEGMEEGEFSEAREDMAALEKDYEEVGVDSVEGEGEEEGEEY
Sequence of Tubulin alpha-1A /beta chains (Homo sapiens) (P07437 whole entry, looked up): as the sequence (P07437 whole entry, looked up) above
Sequence of Tubulin alpha-1A /beta chains (Homo sapiens) (Q71U36 whole entry, looked up): as the sequence (Q71U36 whole entry, looked up) above

`CC(=O)C(=O)N[C@@H]1/C=C(\C)C=C[C@@H](O)C/C=C(C)/C=C/[C@@H](O)C[C@H]2OC(=O)[C@]1(C)C(=O)[C@@H]2C`: the IC50 in assay [1] was determined as 1080 µM; in assay [2], 324 µM; in assay [3], 224 µM; in assay [4], 202 µM; in [5], 11.1 µM. Besides, the result with T47D [6], in the assay on T47D [7], in the assay filed under Sus scrofa [9], in the assay filed under Sus scrofa [10], in the assay listed under Sus scrofa [11] and in the assay filed under Sus scrofa [13] was Active. Further, in the assay filed under Sus scrofa [14], the outcome was Active. Further, the Vmax (milli optical density/minute) in the assay filed under Sus scrofa [8] was found to be 18; in the assay listed under Sus scrofa [12], 35. For the same compound, the EC50 in assay [15] came out at 0.921 µM. The Kd turned out to be 50 µM in assay [16], 546 µM in [17] and 1060 µM in assay [20]. Also, the Activity entry (in the assay filed under Sus scrofa [18]; in assay [19]) was “Dose-dependent effect” throughout.

Consider `COc1cc2c(c(OC)c1OC)-c1ccc(OC)c(=O)cc1[C@@H](NC(C)=O)CC2`, for which the outcome in the assay on T47D [21] and in the assay filed under Sus scrofa [22] was Active.

Take `CC(=O)O[C@H]1C(=O)[C@@]2(C)[C@H]([C@H](OC(=O)c3ccccc3)[C@]3(O)C[C@H](OC(=O)[C@H](O)[C@@H](NC(=O)c4ccccc4)c4ccccc4)C(C)=C1C3(C)C)[C@]1(OC(C)=O)CO[C@@H]1C[C@@H]2O`: the outcome with T47D [23], in the assay with T47D [24], in the assay filed under Sus scrofa [25], in the assay listed under Sus scrofa [9] and in the assay listed under Sus scrofa [14] was Active. In addition, the Vmax (milli optical density/minute) in the assay filed under Sus scrofa [8] is 21.

`COC(=O)Nc1nc2cc(C(=O)c3ccccc3)ccc2[nH]1`: the inhibition entry in the assay filed under Sus scrofa [26] and in the assay filed under Sus scrofa [28] was “Active” throughout. Besides, the Vmax (milli optical density/minute) in the assay filed under Sus scrofa [27] was determined as 4.

`CC(=O)O[C@@H]1/C=C/C(C)=C/C[C@H](O)/C=C/C(C)=C/[C@@H](NC(=O)C(C)O)[C@]2(C)C(=O)O[C@H](C1)[C@@H](C)C2=O` (stereo not given in full): the Kd was determined as 1100 µM in [17] and 654 µM in assay [20]. Moreover, the Activity entry (in the assay filed under Sus scrofa [18]; in assay [19]) was “Dose-dependent effect” in each case.
